Results taken from ChEMBL document CHEMBL3576869 (ACS Med Chem Lett, 2015).

Columns and labels:
[1] = target: Phosphatidylinositol 4,5-bisphosphate 3-kinase catalytic subunit alpha isoform (Homo sapiens, UniProt P42336); assay: Inhibition of PI3Kalpha (unknown origin) using PIP2/PS as substrate after 1 hr by luciferase-based luminescence assay
Homo sapiens = species on record: Homo sapiens; assay: Selectivity ratio of IC50 for mTOR (unknown origin) to IC50 for PI3Kalpha (unknown origin)
[2] = target: Serine/threonine-protein kinase mTOR (Homo sapiens, UniProt P42345); assay: Inhibition of mTOR (unknown origin) using GFP-4E-BP1 as substrate after 1 hr by TR-FRET assay
NCI-H1975 = assay: Cytotoxicity against human NCI-H1975 cells harboring PIK3CA mutant assessed as growth inhibition after 4 days by CellTiter-Glo luminescent cell viability assay; format: functional, cell-based; details: NCI-H1975, 96 h
How it was run: (§1)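 Proliferation panel of human cancer lines carrying either a PIK3CA mutation or a PTEN deletion, with A549 as the one line carrying neither. Growth inhibition is reported as IC50.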

A549 = assay: Cytotoxicity against PTEN deletion mutant/PIK3CA mutant-deficient human A549 cells assessed as growth inhibition after 4 days by CellTiter-Glo luminescent cell viability assay; format: functional, cell-based; details: A549, 96 h; how it was run: as §1
[3] = target: Phosphatidylinositol 4,5-bisphosphate 3-kinase catalytic subunit beta isoform (Homo sapiens, UniProt P42338); assay: Inhibition of PI3Kbeta (unknown origin) using PIP2/PS as substrate after 1 hr by luciferase-based luminescence assay
[4] = Cytotoxicity against human H460 cells harboring PIK3CA mutant assessed as growth inhibition after 4 days by CellTiter-Glo luminescent cell viability assay; format: functional, cell-based; details: NCI-H460, 96 h; how it was run: as §1
[5] = Apparent permeability across apical to basolateral side in human Caco2 cells at 10 uM after 1.5 hrs by LC/MS/MS analysis; format: ADME, cell-based; details: Caco-2
[6] = target: T1, Phosphatidylinositol 4,5-bisphosphate 3-kinase catalytic subunit delta isoform (Homo sapiens, UniProt O00329); assay: Inhibition of PI3Kdelta (unknown origin) using PIP2/PS as substrate after 1 hr by luciferase-based luminescence assay
T1 sequence (O00329 whole entry): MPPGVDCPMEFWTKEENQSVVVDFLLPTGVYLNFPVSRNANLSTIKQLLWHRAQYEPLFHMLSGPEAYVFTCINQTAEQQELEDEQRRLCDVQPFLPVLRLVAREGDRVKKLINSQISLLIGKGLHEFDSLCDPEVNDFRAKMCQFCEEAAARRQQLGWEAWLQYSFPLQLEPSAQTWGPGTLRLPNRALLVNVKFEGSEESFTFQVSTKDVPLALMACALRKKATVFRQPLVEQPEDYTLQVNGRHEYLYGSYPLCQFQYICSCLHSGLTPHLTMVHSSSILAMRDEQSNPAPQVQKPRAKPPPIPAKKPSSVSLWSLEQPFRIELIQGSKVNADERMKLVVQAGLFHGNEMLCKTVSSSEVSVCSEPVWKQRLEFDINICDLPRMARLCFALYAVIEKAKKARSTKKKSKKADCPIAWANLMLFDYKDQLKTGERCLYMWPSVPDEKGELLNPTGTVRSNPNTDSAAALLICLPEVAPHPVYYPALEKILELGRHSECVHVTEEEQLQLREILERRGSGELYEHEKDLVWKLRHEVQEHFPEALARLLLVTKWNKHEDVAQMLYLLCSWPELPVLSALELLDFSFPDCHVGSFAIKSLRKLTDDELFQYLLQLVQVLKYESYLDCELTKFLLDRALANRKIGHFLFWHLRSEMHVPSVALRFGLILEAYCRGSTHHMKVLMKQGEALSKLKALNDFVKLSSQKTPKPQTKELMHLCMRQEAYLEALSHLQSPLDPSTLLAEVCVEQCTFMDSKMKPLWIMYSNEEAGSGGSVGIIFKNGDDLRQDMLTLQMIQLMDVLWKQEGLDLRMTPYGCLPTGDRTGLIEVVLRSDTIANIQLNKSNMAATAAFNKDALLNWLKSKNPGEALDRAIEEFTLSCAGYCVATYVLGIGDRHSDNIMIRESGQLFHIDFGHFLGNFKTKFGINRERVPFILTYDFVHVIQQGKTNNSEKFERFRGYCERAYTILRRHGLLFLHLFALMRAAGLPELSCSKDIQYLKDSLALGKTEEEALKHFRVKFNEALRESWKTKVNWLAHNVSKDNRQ

[7] = Inhibition of PI3K in human T47D cells assessed as inhibition of AKT phosphorylation at Ser 473 after 4 hrs by Western blot analysis; format: cell-based
[8] = target: Phosphatidylinositol 4,5-bisphosphate 3-kinase catalytic subunit gamma isoform (Homo sapiens, UniProt P48736); assay: Inhibition of PI3Kgamma (unknown origin) using PIP2/PS as substrate after 1 hr by luciferase-based luminescence assay
[9] = Apparent permeability across basolateral to apical side in human Caco2 cells at 10 uM after 1.5 hrs by LC/MS/MS analysis; format: ADME, cell-based; details: Caco-2
T47D = assay: Cytotoxicity against human T47D cells harboring PIK3CA mutant assessed as growth inhibition after 4 days by CellTiter-Glo luminescent cell viability assay; format: functional, cell-based; details: 96 h; how it was run: as §1
SK-OV-3 = assay: Cytotoxicity against human SKOV3 cells harboring PIK3CA mutant assessed as growth inhibition after 4 days by CellTiter-Glo luminescent cell viability assay; format: functional, cell-based; details: SK-OV-3, 96 h; how it was run: as §1
[10] = Permeability of the compound after 5 hrs by PAMPA; format: physicochemical; details: read-out: permeability
U-87 MG = assay: Cytotoxicity against human U87MG cells harboring PTEN deletion mutant assessed as growth inhibition after 4 days by CellTiter-Glo luminescent cell viability assay; format: functional, cell-based, U-87MG ATCC; details: 96 h; how it was run: as §1
[11] = Efflux ratio of apparent permeability across basolateral to apical side over apical to basolateral side in human Caco2 cells; format: ADME, cell-based; details: Caco-2

Phosphatidylinositol 4,5-bisphosphate 3-kinase catalytic subunit alpha isoform, sequence (P42336 whole entry, canonical isoform): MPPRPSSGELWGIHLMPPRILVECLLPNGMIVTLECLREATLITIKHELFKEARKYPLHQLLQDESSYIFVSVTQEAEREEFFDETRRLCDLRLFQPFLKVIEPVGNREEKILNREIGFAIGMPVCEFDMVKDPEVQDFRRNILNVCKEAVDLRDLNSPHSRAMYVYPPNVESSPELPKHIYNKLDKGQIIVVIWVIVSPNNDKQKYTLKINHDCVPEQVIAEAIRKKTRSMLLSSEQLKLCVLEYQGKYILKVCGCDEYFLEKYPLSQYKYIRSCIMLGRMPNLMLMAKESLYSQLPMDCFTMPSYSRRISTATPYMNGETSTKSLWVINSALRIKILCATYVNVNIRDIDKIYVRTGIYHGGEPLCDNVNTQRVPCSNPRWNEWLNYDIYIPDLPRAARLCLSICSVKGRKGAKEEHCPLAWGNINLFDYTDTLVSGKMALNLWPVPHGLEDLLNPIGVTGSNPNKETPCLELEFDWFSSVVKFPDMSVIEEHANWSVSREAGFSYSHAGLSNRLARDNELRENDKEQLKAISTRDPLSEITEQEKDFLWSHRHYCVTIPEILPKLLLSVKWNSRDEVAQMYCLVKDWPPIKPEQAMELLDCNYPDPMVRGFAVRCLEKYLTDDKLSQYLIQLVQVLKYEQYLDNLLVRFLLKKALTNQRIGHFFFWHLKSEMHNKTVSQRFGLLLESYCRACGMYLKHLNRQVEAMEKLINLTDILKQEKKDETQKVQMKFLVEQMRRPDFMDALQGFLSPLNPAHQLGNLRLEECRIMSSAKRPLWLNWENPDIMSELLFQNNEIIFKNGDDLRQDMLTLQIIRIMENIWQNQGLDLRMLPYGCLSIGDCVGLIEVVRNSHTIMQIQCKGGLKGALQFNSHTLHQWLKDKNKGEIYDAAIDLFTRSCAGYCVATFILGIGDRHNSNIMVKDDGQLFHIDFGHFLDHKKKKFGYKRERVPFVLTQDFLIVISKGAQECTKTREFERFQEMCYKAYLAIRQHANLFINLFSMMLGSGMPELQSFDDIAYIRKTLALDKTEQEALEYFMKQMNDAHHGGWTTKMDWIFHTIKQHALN
Phosphatidylinositol 4,5-bisphosphate 3-kinase catalytic subunit gamma isoform, sequence (P48736 whole entry, canonical isoform): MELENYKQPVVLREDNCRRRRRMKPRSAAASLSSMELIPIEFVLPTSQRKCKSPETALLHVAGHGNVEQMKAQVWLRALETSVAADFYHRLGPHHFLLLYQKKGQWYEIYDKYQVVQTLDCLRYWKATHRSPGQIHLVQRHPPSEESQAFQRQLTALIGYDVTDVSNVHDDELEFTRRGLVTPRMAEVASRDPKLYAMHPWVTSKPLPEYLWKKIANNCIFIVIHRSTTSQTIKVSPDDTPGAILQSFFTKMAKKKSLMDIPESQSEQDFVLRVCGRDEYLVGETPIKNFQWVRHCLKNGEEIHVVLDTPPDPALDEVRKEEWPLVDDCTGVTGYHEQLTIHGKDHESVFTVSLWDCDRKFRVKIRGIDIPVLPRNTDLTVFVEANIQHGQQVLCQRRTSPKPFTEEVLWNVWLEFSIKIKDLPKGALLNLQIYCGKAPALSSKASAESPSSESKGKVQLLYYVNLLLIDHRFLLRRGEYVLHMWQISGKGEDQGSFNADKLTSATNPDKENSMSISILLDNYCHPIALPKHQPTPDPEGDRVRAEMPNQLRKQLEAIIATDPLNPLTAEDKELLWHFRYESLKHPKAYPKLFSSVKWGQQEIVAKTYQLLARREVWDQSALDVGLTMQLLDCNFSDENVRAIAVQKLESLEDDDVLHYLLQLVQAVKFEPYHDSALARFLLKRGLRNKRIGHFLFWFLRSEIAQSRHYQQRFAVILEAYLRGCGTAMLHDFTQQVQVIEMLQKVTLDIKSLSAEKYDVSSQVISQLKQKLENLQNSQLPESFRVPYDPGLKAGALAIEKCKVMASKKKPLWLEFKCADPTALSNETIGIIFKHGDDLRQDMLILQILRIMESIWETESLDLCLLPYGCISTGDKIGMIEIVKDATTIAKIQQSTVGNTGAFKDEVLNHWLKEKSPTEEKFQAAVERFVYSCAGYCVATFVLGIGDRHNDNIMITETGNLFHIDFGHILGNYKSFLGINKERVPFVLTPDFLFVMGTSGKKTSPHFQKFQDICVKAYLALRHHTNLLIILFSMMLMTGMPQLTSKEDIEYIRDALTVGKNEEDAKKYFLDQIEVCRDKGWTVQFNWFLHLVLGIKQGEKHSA
Phosphatidylinositol 4,5-bisphosphate 3-kinase catalytic subunit beta isoform, sequence (P42338 whole entry, canonical isoform): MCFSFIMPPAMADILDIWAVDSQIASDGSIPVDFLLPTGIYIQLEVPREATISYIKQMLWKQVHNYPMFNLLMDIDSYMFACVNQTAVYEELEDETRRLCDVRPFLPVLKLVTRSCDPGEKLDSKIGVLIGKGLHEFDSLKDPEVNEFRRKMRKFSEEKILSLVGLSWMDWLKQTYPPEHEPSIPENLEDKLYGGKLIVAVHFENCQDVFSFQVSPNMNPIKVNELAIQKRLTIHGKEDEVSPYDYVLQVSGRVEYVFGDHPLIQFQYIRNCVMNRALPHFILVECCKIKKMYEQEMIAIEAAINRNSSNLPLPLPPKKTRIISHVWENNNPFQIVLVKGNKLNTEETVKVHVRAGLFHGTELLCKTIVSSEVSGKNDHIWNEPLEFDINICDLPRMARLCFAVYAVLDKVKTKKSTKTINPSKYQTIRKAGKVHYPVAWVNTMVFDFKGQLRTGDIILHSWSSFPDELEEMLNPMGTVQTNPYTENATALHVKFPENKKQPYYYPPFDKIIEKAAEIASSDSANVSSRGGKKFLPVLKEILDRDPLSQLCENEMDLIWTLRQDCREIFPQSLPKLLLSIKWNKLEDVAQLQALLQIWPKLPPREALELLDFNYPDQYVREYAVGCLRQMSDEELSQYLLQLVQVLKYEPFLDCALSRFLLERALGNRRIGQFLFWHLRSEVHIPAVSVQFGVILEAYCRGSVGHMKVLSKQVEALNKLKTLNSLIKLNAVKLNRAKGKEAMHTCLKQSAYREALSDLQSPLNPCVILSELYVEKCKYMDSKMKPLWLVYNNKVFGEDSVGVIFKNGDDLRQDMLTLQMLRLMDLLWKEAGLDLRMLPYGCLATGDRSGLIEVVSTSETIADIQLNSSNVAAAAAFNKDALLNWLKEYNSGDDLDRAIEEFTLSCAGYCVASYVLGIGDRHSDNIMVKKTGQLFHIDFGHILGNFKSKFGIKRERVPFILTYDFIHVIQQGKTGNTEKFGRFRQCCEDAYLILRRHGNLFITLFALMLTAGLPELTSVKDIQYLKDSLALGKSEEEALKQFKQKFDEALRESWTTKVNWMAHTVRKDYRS

IC50 [1] [nM] | Ratio IC50 (Homo sapiens) | IC50 [2] [nM] | Structure (SMILES) | further results
3490 |  |  | COc1ncc(-c2cc3c(-c4ccncc4)ncnc3s2)cn1 | 
17 |  |  | COc1ncc(-c2cc3c(-c4ccncc4)ncnc3s2)cc1NS(=O)(=O)c1ccc(C(F)(F)F)cc1 | 
> 2500 |  |  | COc1ncc(-c2cc3c(-c4ccncc4)ncnc3s2)cc1F | 
0.15 | 172 | 25.8 | O=S(=O)(Nc1cc(-c2cc3c(-c4ccncc4)ncnc3s2)cnc1Cl)c1ccc(Cl)s1 | 
1230 |  |  | COc1ccc(-c2cc3c(-c4ccncc4)ncnc3s2)cn1 | 
0.07 | 4.1 | 0.29 | COc1ncc(-c2ccc3nc(N)nc(-c4ccncc4)c3c2)cc1NS(=O)(=O)c1ccc(F)cc1F | 
0.27 | 80 | 21.6 | COc1ncc(-c2ccc3nncc(-c4ccncc4)c3c2)cc1NS(=O)(=O)c1ccc(F)cc1F | 
43.1 |  |  | COc1ncc(-c2cc3c(-c4ccncc4)ncnc3s2)cc1NS(C)(=O)=O | 
0.1 | 7.5 | 0.75 | COc1ncc(-c2ccc3nccc(-c4ccncc4)c3c2)cc1NS(=O)(=O)c1ccc(F)cc1F | 
0.3 | 146 | 43.7 | O=S(=O)(Nc1cc(-c2cc3c(-c4ccncc4)ncnc3s2)cnc1Cl)c1ccc(F)cc1 | 
1.3 | 52 | 67.9 | COc1ncc(-c2cc3c(-c4ccncc4)ncnc3s2)cc1NS(=O)(=O)c1ccc(Cl)s1 | 
51.7 | 1.2 | 62.3 | COc1ncc(-c2cnc3ncnc(-c4ccncc4)c3c2)cc1NS(=O)(=O)c1ccc(F)cc1F | 
34.7 | 1.9 | 66.7 | COc1ncc(-c2cnc3nccc(-c4ccncc4)c3c2)cc1NS(=O)(=O)c1ccc(F)cc1F | 
3.6 | 100 | 363 | COc1ncc(-c2cc3c(-c4ccncc4)ncnc3s2)cc1NS(=O)(=O)c1ccc(C#N)cc1 | 
72.3 |  |  | COc1ncc(-c2sc3ncnc(-c4ccncc4)c3c2C)cc1NS(=O)(=O)c1ccc(F)cc1F | 
2.07 | 105 | 218 | COc1ncc(-c2cc3c(-c4ccncc4)ncnc3s2)cc1NS(=O)(=O)c1ccc(F)cc1F | IC50 (NCI-H1975): 1070 nM; IC50 (A549): 3180 nM; IC50 [3]: 22.5 nM; IC50 [4]: 420 nM; Papp A→B at 1.5 h, 10 µM [5]: 5.6 ×10⁻⁶ cm/s; IC50 [6]: 13.3 nM; IC50 [7]: 84.6 nM; IC50 [8]: 21.1 nM; Papp B→A at 1.5 h, 10 µM [9]: 4.5 ×10⁻⁶ cm/s; IC50 (T47D): 660 nM; IC50 (SK-OV-3): 3740 nM; Papp at 5 h [10]: 8 ×10⁻⁶ cm/s; IC50 (U-87 MG): 4400 nM; efflux ratio [11]: 0.8
1.7 | 203 | 345 | Cc1ncc(-c2cc3c(-c4ccncc4)ncnc3s2)cc1NS(=O)(=O)c1ccc(F)cc1F | 
0.095 | 2.1 | 0.2 | COc1ncc(-c2ccc3ncnc(-c4ccncc4)c3c2)cc1NS(=O)(=O)c1ccc(F)cc1F | 
0.23 | 233 | 53.6 | O=S(=O)(Nc1cc(-c2cc3c(-c4ccncc4)ncnc3s2)cnc1Cl)c1ccc(F)cc1F | IC50 (NCI-H1975): 2200 nM; IC50 (A549): 8440 nM; IC50 [3]: 3.6 nM; IC50 [4]: 2940 nM; Papp A→B at 1.5 h, 10 µM [5]: 4.8 ×10⁻⁶ cm/s; IC50 [6]: 3.1 nM; IC50 [8]: 10.2 nM; Papp B→A at 1.5 h, 10 µM [9]: 6.9 ×10⁻⁶ cm/s; IC50 (T47D): 1520 nM; IC50 (SK-OV-3): 5200 nM; Papp at 5 h [10]: 7 ×10⁻⁶ cm/s; IC50 (U-87 MG): 4430 nM; efflux ratio [11]: 1.4
 | 0.52 |  | COc1ncc(-c2cnc3nc(N)nc(-c4ccncc4)c3c2)cc1NS(=O)(=O)c1ccc(F)cc1F | 
1.02 | 3 | 3.04 | COc1ncc(-c2cc3c(-c4ccncc4)ccnc3cn2)cc1NS(=O)(=O)c1ccc(F)cc1F | 
